Assay outcomes from PubChem BioAssay.
Neddyl block = inhibitors of cullin neddylation, primary screen, biochemical, TR-FRET, uHTS, NAE and Ubc12 | NEDD8-conjugating enzyme Ubc12 (Homo sapiens) + NEDD8-activating enzyme E1 regulatory … | calls only at 25 µM | hit rate 0.58% among 360,000 | AID 651699, 2012; in the data active means inhibition above about 36%
IMP-1 inh-1 = IMP-1 metallo-beta-lactamase inhibitors, primary screen, biochemical, epi-absorbance readout, Pseudomonas aeruginosa enzyme | hit rate 0.45% among 290,000 | metallo-beta-lactamase IMP-1 (Pseudomonas aeruginosa) | purified IMP-1, nitrocefin hydrolysis, epi-absorbance fluorescence | inhibition, % at 5.6 µM;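 active means inhibition above the mean plus 3 SD of all compounds in the same screening run, cut at about 4.5% in these data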;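 further: 0% = IMP-1 with DMSO and 100% = DMSO wells lacking enzyme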
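System: Purified recombinant IMP-1 metallo-beta-lactamase enzyme | Measured by: Fluorescence quenching readout, ex 480/em 530 nm | Replication: Singlicate | Incubation: 15 min preincubation plus 25 min reaction at 25 °C | Evaluation: Percent inhibition from optical density relative to buffer-blank wells | Benchmarks: DMSO with and without IMP-1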
VIM-2 inh = VIM-2 metallo-beta-lactamase inhibitors, primary screen, biochemical, epi-absorbance readout, Pseudomonas aeruginosa enzyme; purified VIM-2, nitrocefin hydrolysis, epi-absorbance fluorescence; inhibition, % at 5.6 µM; hit rate 0.89% among 290,000; AID 1527, 2009;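 active means inhibition above the mean of all tested compounds plus 3 SD, cutoff set per screening run, cut at about 7.5% in these data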;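 further: red hydrolysis product quenches plate fluorescence so inhibitors raise well fluorescence; 0% = enzyme with DMSO and 100% = DMSO without enzyme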
procasp7 counter = procaspase-7 activators, primary screen, counter-screen for procaspase-3 activator project, biochemical, absorbance, HTS, human | recombinant procaspase-7, Ac-DEVD-pNA absorbance 405 nm; D23A/D198A/D206A triple mutant, cannot self-cleave; scale: DMSO 0, 5 µM enzyme 100 | AID 463210, 2010 | activation, % at 8.5 µM | Caspase-7 (Homo sapiens), P55210 | hit rate 0.093% among 330,000;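 active means percent activation above the screen-wide mean plus 3 SD, cut at about 25% in these data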
Target sequence (P55210 whole entry D23A/D198A/D206A): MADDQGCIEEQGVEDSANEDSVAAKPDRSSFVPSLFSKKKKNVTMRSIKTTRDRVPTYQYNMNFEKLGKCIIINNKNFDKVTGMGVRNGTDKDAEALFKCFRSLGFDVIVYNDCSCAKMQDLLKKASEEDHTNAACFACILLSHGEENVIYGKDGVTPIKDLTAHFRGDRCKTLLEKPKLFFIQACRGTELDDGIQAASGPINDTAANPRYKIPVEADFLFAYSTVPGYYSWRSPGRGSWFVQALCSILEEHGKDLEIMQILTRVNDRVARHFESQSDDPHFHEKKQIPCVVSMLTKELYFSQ
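System: Uncleavable procaspase-7 mutant enzyme; Amount: 2 µM procaspase-7 mutant as dispensed; Schedule: 1 h compound preincubation, 2 h substrate cleavage, 25 °C; Measured by: 405 nm absorbance of p-nitroaniline; Evaluation: percent activation from buffer-corrected 0–120 min absorbance change; Control set: low DMSO alone, high DMSO plus 5 µM PC-7.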
PolyA inh = polyadenylation inhibitors in yeast reporter cells, primary screen, luminescence, S. cerevisiae; S. cerevisiae SKY197-pL101 polyadenylation reporter, beta-gal luminescence; efflux-impaired pdr1/pdr3 knockout yeast; score 100 = 6 SD above DMSO; activity score, % at 12 µM; hit rate 0.02% among 300,000; AID 1875, 2009;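 active means lowest replicate activity score at least 50, where 100 means six control SD above control mean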;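 further: yeast exposed to compound for 9 h at 30 °C; higher score means more reporter readthrough which indicates perturbed polyadenylation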
procasp3 activ = activators of human procaspase-3 D3A mutant, primary screen, biochemical, absorbance, PC-3 D3A mutant, single concentration; recombinant procaspase-3 D3A, Ac-DEVD-pNA absorbance 405 nm; AID 463141, 2010; activation, % at 8.5 µM; Caspase-3 (Homo sapiens), P42574; hit rate 0.11% among 330,000;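 active means activation above the mean of all tested compounds plus 3 SD, cut at about 21% in these data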;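 further: 0% = DMSO alone and 100% = DMSO wells spiked with extra 5 µM PC-3 D3A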
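material = Procaspase-3 D3A mutant | probe or stimulus = Ac-DEVD-pNA | compound = single dose, 8.5 µM nominal compound, 0.8% DMSO | timing = 1 h preincubation, 2 h reaction | measured by = 405 nm absorbance of p-nitroaniline, reads at 0 and 120 min | benchmarks = DMSO-only low control, 5 µM PC-3 D3A high control | repeats = singlicate, each compound tested once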
IMP-1 inh-2 = IMP-1 metallo-beta-lactamase inhibitors, confirmation, selectivity assay for selective VIM-2 inhibitor project, biochemical, epi-absorbance readout, triplicate; shares compounds with VIM-2 inh; purified IMP-1, nitrocefin hydrolysis, epi-absorbance fluorescence; inhibition, % at 5.6 µM; 1,300 tested, under 10 active; AID 1856, 2009; call rule not given here;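 further: 0% = enzyme with vehicle and 100% = vehicle without enzyme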
VIM-2 FRET ctr = VIM-2 inhibitors in FRET format, confirmation, artefact control for selective VIM-2 inhibitor project, biochemical, epi-absorbance artifact exclusion | shares compounds with VIM-2 inh | purified VIM-2, CCF2 FRET substrate hydrolysis | inhibition, % at 5.6 µM | hit rate 23% among 1,300 | AID 1857, 2009;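 active means inhibition above the mean of all tested compounds plus 3 SD, cut at about 19% in these data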;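 further: 0% = VIM-2 plus DMSO and 100% = no enzyme wells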
TEM-1 inh = TEM-1 serine beta-lactamase inhibitors, counter-screen for VIM-2 inhibitor project, biochemical, epi-absorbance, HTS; shares compounds with VIM-2 inh; Purified TEM-1, nitrocefin hydrolysis, epi-absorbance fluorescence; inhibition, % at 5.6 µM; hit rate 3% among 1,300;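 active means inhibition above that campaign's mean inhibition plus 3 SD, cut at about 0.46% in these data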;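 further: 0% = TEM-1 with DMSO and 100% = TEM-1 with 100 µM potassium clavulanate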
Target sequence (P62593 whole entry, looked up): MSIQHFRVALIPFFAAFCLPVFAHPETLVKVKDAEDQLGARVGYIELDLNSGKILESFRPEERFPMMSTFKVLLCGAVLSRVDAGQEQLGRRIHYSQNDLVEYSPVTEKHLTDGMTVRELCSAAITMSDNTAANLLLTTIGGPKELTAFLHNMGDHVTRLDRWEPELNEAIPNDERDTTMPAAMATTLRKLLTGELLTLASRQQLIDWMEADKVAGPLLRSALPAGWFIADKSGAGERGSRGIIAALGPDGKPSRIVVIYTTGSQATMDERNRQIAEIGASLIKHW
VIM-2 inh conf = VIM-2 metallo-beta-lactamase inhibitors, confirmation, biochemical, epi-absorbance, hits shared with IMP-1 screen. shares compounds with VIM-2 inh. purified VIM-2, nitrocefin hydrolysis. inhibition, % at 5.6 µM. hit rate 96% among 1,300;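 active means inhibition of the VIM-2 beta-lactamase enzyme above about 11% from the earlier first-round screen, limit read from the data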;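 further: 0% = VIM-2 with DMSO and 100% = buffer wells without enzyme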
* hit, by the source's call; i = inactive; x = not tested or not shown. Only some compounds are listed: those with a hit (about 1.7% of all), similar ones and a draw of the others.

SMILES	Neddyl block	IMP-1 inh-1	VIM-2 inh	procasp7 counter	PolyA inh	procasp3 activ	IMP-1 inh-2	VIM-2 FRET ctr	TEM-1 inh	VIM-2 inh conf
COc1ccccc1CCN=C(N)NS(=O)(=O)c1cc(F)ccc1F	i	-0.1	-1.2	-1.7	8.5	8.1	x	x	x	x
CCOC(=O)c1ccccc1NC(=O)COC(=O)C1CC(=O)N(c2ccc3c(c2)OCCO3)C1 (stereo unspecified)	i	x	x	-1.1	0.5	4.2	x	x	x	x
c1ccc2nc(-c3ccc(-n4ccnc4)cc3)ccc2c1	i	-1.9	37.7*	3.3	-8.5	4.6	-4.8	-11.1	-5.5	46.8*
Cc1oc2ccc(Br)cc2c(=O)c1-c1nn[nH]n1	i	-2.8	20.8*	-1.2	16.5	9.2	-0.6	41.1*	4.2*	27.4*
CC(/C=N/n1c(-c2cccnc2)n[nH]c1=S)=C\c1ccccc1	i	-2.5	5.7	-5.4	-21.9	-11.5	x	x	x	x
O=C(NC(=S)Nc1ccccc1N1CCCC1)c1cccc(F)c1	i	-2.2	13.5*	-27.8	4.3	-17.2	-4.1	18.9*	-9.2	5.8
COc1ccccc1C1C(C(=O)c2ccc(C)o2)=C(O)C(=O)N1c1cc(C)on1 (stereo unspecified)	i	-0.7	-3.3	-28.4	-1.3	-14.1	x	x	x	x
COc1ccc(N(CN2C(=O)c3ccccc3C2=O)C(=O)C(C)C)cc1	i	-1.7	0.0	0.6	-6.6	3.8	x	x	x	x
O=C(Nc1ccc(Br)cc1C(=O)O)c1ccc2c(c1)C(=O)N(Cc1ccccc1)C2=O	i	-2.7	-2.3	-5.8	5.1	-3.6	x	x	x	x
c1cncc(-c2nc(NCCCn3ccnc3)c3ccccc3n2)c1	i	1.8	32.0*	3.3	10.1	3.8	-2.6	-16.3	-6.6	48.9*
COc1ccc(Oc2nccc(-c3ccc(F)cc3)c2C#N)cc1	i	-0.9	-1.9	12.6	-14.8	8.9	x	x	x	x
CCOC(=O)N1CCN(S(=O)(=O)c2ccc(C(=O)Nc3sc4c(c3C(=O)OC)CCN(C)C4)cc2)CC1	i	-0.9	76.8*	1.4	-3.5	1.9	-2.4	4.2	-7.8	82.0*
Cc1ccc(-c2nc(CN(CC3CCC3)CC3CCCO3)c(C)o2)s1 (stereo unspecified)	i	-0.3	-0.3	7.1	-6.8	-0.4	x	x	x	x
CSCCC(c1nc2ccccc2[nH]1)n1c(-c2ccc(C)cc2)nc2ccccc21 (stereo unspecified)	i	x	x	x	x	x	x	x	x	x
CCCc1cc(=O)oc2c3c(cc(OCC(=O)N4CCC[C@H]4C(=O)O)c12)OC(C)(C)CC3	x	0.1	45.4*	7.8	10.6	6.6	-3.0	70.7*	-5.4	50.3*
Cc1c2n(c3ccccc13)CCC2=O	x	2.1	2.0	-13.4	-4.9	-1.1	x	x	x	x
COc1ccc(OC)c(CN2C(=O)CN(S(C)(=O)=O)CC2(C)C(=O)NC(C)C)c1 (stereo unspecified)	i	x	x	x	x	x	x	x	x	x
